From article PMC7610841 (Nature, 2020)

Tests used:
senseless = experiment: Effect of overexpression on high target gene senseless in wing discs; assay type: in vivo, Drosophila; settings: driven with ptc-Gal4 in wing discs
Outline: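 Wing discs from crosses at 25°C, with V5-tagged human glypican UAS-attB transgenes driven by ptc-Gal4 (senseless) or en-Gal4 (Distal-less). Discs immunostained with Alexa-conjugated secondaries, DAPI-mounted and imaged by confocal microscopy. Distal-less signal quantified in boxed regions and plotted separately for anterior and posterior compartments. Three independent repeats.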

GFP-Wingless = experiment: In vivo trapping of GFP-Wingless at the surface of wing imaginal disc cells; design: species or system Drosophila; settings: overexpressed with ptc-Gal4 in wing imaginal discs
Outline: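 GFP-Wingless knock-in wing discs with V5-tagged human GPC4, GPC6, GPC3 or GPC5 driven by ptc-Gal4, crossed at 25°C. Surface capture of GFP-Wingless imaged by confocal microscopy after immunostaining with Alexa-conjugated secondaries and DAPI mounting. Three independent repeats.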

extracellular Wingless = experiment: In vivo trapping of endogenous extracellular Wingless in wing discs; design: species or system Drosophila; settings: overexpressed with ptc-gal4 in wing discs; extracellular Wingless staining
Outline: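 HA-tagged wild-type or point-mutant Dlp/Dally transgenes (attP2 landing site) driven by ptc-gal4, crossed at 25°C. Wing discs immunostained for extracellular Wingless using an extracellular staining protocol, DAPI-mounted and imaged on a confocal microscope. Three independent repeats.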

B1: GPC4: human glypican of Dlp family; secreted ΔGPI form (amino acids 1-487) in solubilisation assays (protein)
chain: ALLAAELKSKSCSEVRRLYVSKGFNKNDAPLHEINGDHLKICPQGSTCCSQEMEEKYSLQSKDDFKSVVSEQCNHLQAVFASRYKKFDEFFKELLENAEKSLNDMFVKTYGHLYMQNSELFKDLFVELKRYYVVGNVNLEEMLNDFWARLLERMFRLVNSQYHFTDEYLECVSKYTEQLKPFGDVPRKLKLQVTRAFVAARTFAQGLAVAGDVVSKVSVVNPTAQCTHALLKMIYCSHCRGLVTVKPCYNYCSNIMRGCLANQGDLDFEWNNFIDAMLMVAERLEGPFNIESVMDPIDVKISDAIMNMQDNSVQVSQKVFQGCGPPKPLPAGRISRSISESAFSARFRPHHPEERPTTAAGTSLDRLVTDVKEKLKQAKKFWSSLPSNVCNDERMAAGNGNEDDCWNGKGKSRYLFAVTGNGLANQGNNPEVQVDTSKPDILILRQIMALRVMTSKMKNAYNGNDVDFFDISDESSGEGSGSGCEYQQCPSEFDYNATDHAGKSANEKADS
modifications: left off: V5, internal (immediately after the signal peptide), state not stated
senseless
  effect on high target gene senseless: inhibit the high target gene senseless
GFP-Wingless; listed as hGPC4
  trapping of GFP-Wingless at the cell surface: trapped Wingless

B2: GPC6: human glypican of Dlp family; secreted ΔGPI form (amino acids 1-529) in solubilisation assays (protein)
chain: DVKARSCGEVRQAYGAKGFSLADIPYQEIAGEHLRICPQEYTCCTTEMEDKLSQQSKLEFENLVEETSHFVRTTFVSRHKKFDEFFRELLENAEKSLNDMFVRTYGMLYMQNSEVFQDLFTELKRYYTGGNVNLEEMLNDFWARLLERMFQLINPQYHFSEDYLECVSKYTDQLKPFGDVPRKLKIQVTRAFIAARTFVQGLTVGREVANRVSKVSPTPGCIRALMKMLYCPYCRGLPTVRPCNNYCLNVMKGCLANQADLDTEWNLFIDAMLLVAERLEGPFNIESVMDPIDVKISEAIMNMQENSMQVSAKVFQGCGQPKPAPALRSARSAPENFNTRFRPYNPEERPTTAAGTSLDRLVTDIKEKLKLSKKVWSALPYTICKDESVTAGTSNEEECWNGHSKARYLPEIMNDGLTNQINNPEVDVDITRPDTFIRQQIMALRVMTNKLKNAYNGNDVNFQDTSDESSGSGSGSGCMDDVCPTEFEFVTTEAPAVDPDRREVDS
modifications: left off: V5, internal (immediately after the signal peptide), state not stated
senseless
  effect on high target gene senseless: inhibit the high target gene senseless
GFP-Wingless; listed as hGPC6
  trapping of GFP-Wingless at the cell surface: trapped Wingless

B3: Dlp[N367C, M175C]^ΔGPI: Dlp mutant with engineered disulphide bridge locking closed, apo conformation (protein)
chain: PQVAALAAPNPAGGVAGSSIIDQFSPNCSAVTHIFQARGIDAIEIPQKPSNERVLRYCESPSVGTCCTYNMETRMAMQSRQQLEGHTKDQISRMSGILGSKATKFKDIFTALLKESRTQFNSCFIRTYGVIYERNSYVFSDLFKELETYFANGRVDLLEVMDKFFNTLYQKMFTVLNTQYTFDENYMRCVSEHMKELKPFGDVPDKLSVQIKRSFVATRTYGQALTTASEVAKKVLNVRLNADCTGALTKMQHCGACKGYTEKPCTNYCVNVIKGCLHYQHEFDSEWENFAMAMDKVAERLLGSFNIVMVVEPLCIKISEAIMNFQDSGQDITNRVFQGCGRPKLKKMKRSISPKLQGVQILNARSPVEADTLDIDETLDEAIVLRERRAAEPGSQETSAQQSQEQGVGKSGNGGGGGGGNNRRQQQRRKQQQQRRKQQNNRDDNDDDDNESGGGREPILDRIVRDIRQRVKDYKKFWSNLPHSVCSNEDIASSSDVDGMCWNGHTIDRYMHSITTEHGSNPEFTGNPASTKQTAQMASQLSHLKNAIVHLRNAYNGQDVEWSEQEELPYAGSGAGSGSGSEDDEDDDEGSGLGPFEPSHKPDVERPSVDADNDDDEDAGGRGHMPTHTSRPTSGVDDKNPLIHTTHFDQDHNDLDEDHRQLDEDEDTDAG
modifications: left off: V5, C-terminal, kept
Extracellular Wingless
  trapping of endogenous Wingless: no in vivo trapping activity

B4: Dlp[S168M]^ΔGPI: Dlp mutant with bulky residue at cavity entrance; HA form used in discs (protein)
chain: PQVAALAAPNPAGGVAGSSIIDQFSPNCSAVTHIFQARGIDAIEIPQKPSNERVLRYCESPSVGTCCTYNMETRMAMQSRQQLEGHTKDQISRMSGILGSKATKFKDIFTALLKEMRTQFNSMFIRTYGVIYERNSYVFSDLFKELETYFANGRVDLLEVMDKFFNTLYQKMFTVLNTQYTFDENYMRCVSEHMKELKPFGDVPDKLSVQIKRSFVATRTYGQALTTASEVAKKVLNVRLNADCTGALTKMQHCGACKGYTEKPCTNYCVNVIKGCLHYQHEFDSEWENFAMAMDKVAERLLGSFNIVMVVEPLNIKISEAIMNFQDSGQDITNRVFQGCGRPKLKKMKRSISPKLQGVQILNARSPVEADTLDIDETLDEAIVLRERRAAEPGSQETSAQQSQEQGVGKSGNGGGGGGGNNRRQQQRRKQQQQRRKQQNNRDDNDDDDNESGGGREPILDRIVRDIRQRVKDYKKFWSNLPHSVCSNEDIASSSDVDGMCWNGHTIDRYMHSITTEHGSNPEFTGNPASTKQTAQMASQLSHLKNAIVHLRNAYNGQDVEWSEQEELPYAGSGAGSGSGSEDDEDDDEGSGLGPFEPSHKPDVERPSVDADNDDDEDAGGRGHMPTHTSRPTSGVDDKNPLIHTTHFDQDHNDLDEDHRQLDEDEDTDAG
modifications: left off: V5, C-terminal, kept
Extracellular Wingless
  trapping of endogenous Wingless: retained some activity

B5: Dlp[F172T, F195Y]: Dlp mutant replacing hydrophobic residues with polar ones (protein)
chain: MLHQQQQQQHLHCRRKATATTTARLVIFSSPLLLLLLTTHLPPTLQADNGPAPQVAALAAPNPAGGVAGSSIIDQFSPNCSAVTHIFQARGIDAIEIPQKPSNERVLRYCESPSVGTCCTYNMETRMAMQSRQQLEGHTKDQISRMSGILGSKATKFKDIFTALLKESRTQTNSMFIRTYGVIYERNSYVFSDLYKELETYFANGRVDLLEVMDKFFNTLYQKMFTVLNTQYTFDENYMRCVSEHMKELKPFGDVPDKLSVQIKRSFVATRTYGQALTTASEVAKKVLNVRLNADCTGALTKMQHCGACKGYTEKPCTNYCVNVIKGCLHYQHEFDSEWENFAMAMDKVAERLLGSFNIVMVVEPLNIKISEAIMNFQDSGQDITNRVFQGCGRPKLKKMKRSISPKLQGVQILNARSPVEADTLDIDETLDEAIVLRERRAAEPGSQETSAQQSQEQGVGKSGNGGGGGGGNNRRQQQRRKQQQQRRKQQNNRDDNDDDDNESGGGREPILDRIVRDIRQRVKDYKKFWSNLPHSVCSNEDIASSSDVDGMCWNGHTIDRYMHSITTEHGSNPEFTGNPASTKQTAQMASQLSHLKNAIVHLRNAYNGQDVEWSEQEELPYAGSGAGSGSGSEDDEDDDEGSGLGPFEPSHKPDVERPSVDADNDDDEDAGGRGHMPTHTSRPTSGVDDKNPLIHTTHFDQDHNDLDEDHRQLDEDEDTDAGHDGANDNRSSDAPEKMTLRRALVVYLLPLYMAWFGGVCADLL
modifications: left off: HA, end not stated, kept
Extracellular Wingless
  trapping of endogenous Wingless: reduced trapping, though not completely

B6: Dlp[R169E, T170N, Q171M, F172T]: Dlp mutant introducing the putative glycosylation site of Dally (protein)
chain: MLHQQQQQQHLHCRRKATATTTARLVIFSSPLLLLLLTTHLPPTLQADNGPAPQVAALAAPNPAGGVAGSSIIDQFSPNCSAVTHIFQARGIDAIEIPQKPSNERVLRYCESPSVGTCCTYNMETRMAMQSRQQLEGHTKDQISRMSGILGSKATKFKDIFTALLKESENMTNSMFIRTYGVIYERNSYVFSDLFKELETYFANGRVDLLEVMDKFFNTLYQKMFTVLNTQYTFDENYMRCVSEHMKELKPFGDVPDKLSVQIKRSFVATRTYGQALTTASEVAKKVLNVRLNADCTGALTKMQHCGACKGYTEKPCTNYCVNVIKGCLHYQHEFDSEWENFAMAMDKVAERLLGSFNIVMVVEPLNIKISEAIMNFQDSGQDITNRVFQGCGRPKLKKMKRSISPKLQGVQILNARSPVEADTLDIDETLDEAIVLRERRAAEPGSQETSAQQSQEQGVGKSGNGGGGGGGNNRRQQQRRKQQQQRRKQQNNRDDNDDDDNESGGGREPILDRIVRDIRQRVKDYKKFWSNLPHSVCSNEDIASSSDVDGMCWNGHTIDRYMHSITTEHGSNPEFTGNPASTKQTAQMASQLSHLKNAIVHLRNAYNGQDVEWSEQEELPYAGSGAGSGSGSEDDEDDDEGSGLGPFEPSHKPDVERPSVDADNDDDEDAGGRGHMPTHTSRPTSGVDDKNPLIHTTHFDQDHNDLDEDHRQLDEDEDTDAGHDGANDNRSSDAPEKMTLRRALVVYLLPLYMAWFGGVCADLL
modifications: left off: HA, end not stated, kept
Extracellular Wingless
  trapping of endogenous Wingless: reduced trapping, though not completely

B7: Dally[E149R, N150T, M151Q, T152F]: Dally mutant removing predicted glycosylation site and restoring hydrophobic F (protein)
chain: KHLDLDGIHHHQHHLHSATTHHRRRLQRDSRAKDAVGGSTHQCDAVKSYFESIDIKSSGTYSEKGAICGGNCCNNATELELRDKAAGMFEQLLHHHTSSLRGVLETNAKQFQSHVLELAQISRTQFHSLFSKVYTRMVPSSRMMIHQLYTEIMNHLIYTSNYTNSNGQLGRRGIGSVQSNLEEAVRHFFVQLFPVAYHQMVHLSKNNLGDLHEDYVNCLQHNFDEMHPFGDIPQQVQSNLGKSVHMSNVFMNALLQAAEVLSEADALYGEQLTDTCKLHLLKMHYCPNCNGHHSSSRSETKLCYGYCKNVMRGCSAEYAGLLDSPWSGVVDSLNNLVTTHILSDTGIINVIKHLQTYFSEAIMAAMHNGPELEKKVKKTCGTPSLTPYSSGEPDARPPPHKNNVKWATDPDPGMVLFLSTIDKSKEFYTTIVDNFCDEQQHSRDDHSCWSGDRFGDYTQLLINPGTDSQRYNPEVPFNAKAQTGKLNELVDKLFKIRKSIGAAAPSNSIQATHDIQNDMGEGSGGGEGQIGDDEEEYGGAHGSGDGSGDGPHTPIEESEGTTTNEVESRDSGKTSG
modifications: left off: HA, end not stated, kept
Extracellular Wingless
  trapping of endogenous Wingless: did not confer lipid-binding activity
